Test results as given in ChEMBL document CHEMBL3124901, “Inhibitory effect of a callophycin A derivative on iNOS expression via inhibition of Akt in lipopolysaccharide-stimulated RAW 264.7 cells” (2014).
Activity calls are given as the source filed them. No cut-off for these calls is given here.

How the values were obtained:
RAW264.7 [1] = experiment: Antiinflammatory activity in LPS-stimulated mouse RAW264.7 cells assessed as inhibition of iNOS protein expression at 50 uM preincubated for 15 mins followed by LPS challenge measured after 20 hrs by Western blot analysis; assay type: functional, cell-based
RAW264.7 [2] = experiment: Inhibition of PI3K/AKT in mouse RAW264.7 cells assessed as inhibition of LPS-induced iNOS protein expression at 25 uM after 20 hrs by Western blot analysis; assay type: cell-based
Procedure, shortened: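 Pretreatment with 25 μM or LY294002 (25 μM), then LPS for 20 h; iNOS protein by Western blot.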

For `O=C(O)[C@H]1Cc2c([nH]c3ccccc23)CN1Cc1ccc(O)cc1`, the inhibition (RAW264.7 [1]) was “inactive”.
With `O=C(O)[C@@H]1Cc2c([nH]c3ccccc23)CN1Cc1ccc(O)cc1` the inhibition (RAW264.7 [1]) was “inactive”.
`O=c1cc(N2CCOCC2)oc2c(-c3ccccc3)cccc12` was tested, and the inhibition (RAW264.7 [2]) was “Active”.
